The values below come from ChEMBL document CHEMBL4014301, “Design, synthesis and evaluation of 4-substituted anthra[2,1-c][1,2,5]thiadiazole-6,11-dione derivatives as novel non-camptothecin topoisomerase I inhibitors” (Bioorg Med Chem Lett, 2017).

Calls of active or inactive are those of the source. No cut-off for these calls is given here.

The IC50 is the midpoint of a concentration-inhibition curve. Read a high IC50 as a need for much substance.

One experiment concerns HCT-116. The experiment is described as follows: Antiproliferative activity against human HCT116 cells after 72 hrs by MTT assay. The note with it: Homo sapiens, HCT-116, 72 h. It counts as functional, cell-based. On the technique in general: Tetrazolium dyes change colour on reduction, which living cells bring about.
The next experiment concerns ZR-75-30. The experiment is described as follows: Antiproliferative activity against human ZR-7530 cells after 72 hrs by MTT assay. As to conditions: Homo sapiens, ZR-75-30, 72 h. In kind it is functional, cell-based.
The next experiment has as its system A549. The experiment is described as follows: Antiproliferative activity against human A549 cells after 72 hrs by MTT assay. In kind it is functional, cell-based. The note with it: Homo sapiens, A549, 72 h.
Experiment [1] has as its target T1, DNA topoisomerase 1 (Homo sapiens) (UniProt P11387).
T1 sequence (whole entry): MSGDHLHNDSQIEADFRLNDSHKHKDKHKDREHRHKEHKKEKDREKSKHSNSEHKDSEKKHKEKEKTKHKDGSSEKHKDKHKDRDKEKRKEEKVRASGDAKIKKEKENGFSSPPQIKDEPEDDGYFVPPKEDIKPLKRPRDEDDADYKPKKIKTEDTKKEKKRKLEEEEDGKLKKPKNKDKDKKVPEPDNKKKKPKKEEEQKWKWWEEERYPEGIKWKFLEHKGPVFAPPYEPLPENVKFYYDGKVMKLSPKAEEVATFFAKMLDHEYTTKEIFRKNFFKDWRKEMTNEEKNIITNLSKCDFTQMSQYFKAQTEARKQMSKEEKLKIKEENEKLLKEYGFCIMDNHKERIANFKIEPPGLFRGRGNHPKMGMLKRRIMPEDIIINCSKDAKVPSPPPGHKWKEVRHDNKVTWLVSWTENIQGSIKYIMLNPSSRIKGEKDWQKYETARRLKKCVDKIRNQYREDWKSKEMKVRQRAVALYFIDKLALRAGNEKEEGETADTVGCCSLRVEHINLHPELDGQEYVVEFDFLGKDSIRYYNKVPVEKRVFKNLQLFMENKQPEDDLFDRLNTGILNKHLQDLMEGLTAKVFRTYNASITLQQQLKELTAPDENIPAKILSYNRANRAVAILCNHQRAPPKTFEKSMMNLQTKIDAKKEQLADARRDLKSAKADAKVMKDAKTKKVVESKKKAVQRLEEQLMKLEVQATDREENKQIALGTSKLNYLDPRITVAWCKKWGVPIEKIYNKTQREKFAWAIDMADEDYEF
Description: Inhibition of DNA topoisomerase 1 (unknown origin) assessed as reduction in supercoiled pBR322 plasmid DNA relaxation at 100 uM after 15 mins by ethidium bromide staining based agarose gel electrophoresis. The essentials: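 Supercoiled pBR322 plasmid incubated with Top1, with or without compound at 1, 10 and 100 µM. Relaxation inhibition read from agarose gel bands.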

In the case of `Cc1cccc(S(=O)(=O)c2cc3c(c4nsnc24)C(=O)c2ccccc2C3=O)c1`, the IC50 was 78 µM with HCT-116, greater than 100 µM with ZR-75-30 and greater than 100 µM with A549.
On to `O=C1c2ccccc2C(=O)c2c1cc(N1CCN(Cc3ccccc3)CC1)c1nsnc21`, for which the IC50 with HCT-116, in the experiment with ZR-75-30 and with A549 was greater than 100 µM in each case.
In the case of `CC(C)Nc1cc2c(c3nsnc13)C(=O)c1ccccc1C2=O`, the IC50 stood at 7 µM in the experiment with HCT-116, 3 µM in the experiment on ZR-75-30 and 6.7 µM in the experiment on A549. For the same molecule, the inhibition entry in experiment [1] is “Active”.
Turning to `CC(C)(C)c1ccc(S(=O)(=O)c2cc3c(c4nsnc24)C(=O)c2ccccc2C3=O)cc1`, the values for the IC50 with HCT-116, with ZR-75-30 and in the experiment on A549 were 34 µM, greater than 50 µM and greater than 50 µM, respectively.
Regarding `O=C1c2ccccc2C(=O)c2c1cc(NC1CCCCC1)c1nsnc21`, the results for the IC50 in the experiment with HCT-116, in the experiment on ZR-75-30 and in the experiment with A549 were 5.1 µM, 4.1 µM and 3.8 µM, respectively.
Taken in the same sequence, the figures for `CC(C)c1ccc(S(=O)(=O)c2cc3c(c4nsnc24)C(=O)c2ccccc2C3=O)cc1` were 27 µM, 83 µM and greater than 100 µM.
Taken in the same sequence, the figures for `CCC(C)Nc1cc2c(c3nsnc13)C(=O)c1ccccc1C2=O` (configuration not stated) were 58 µM, greater than 100 µM and greater than 100 µM.
As to `O=C1c2ccccc2C(=O)c2c1cc(N1CCCC1)c1nsnc21`, the IC50 in the experiment with HCT-116 was 68 µM; with ZR-75-30, 45 µM; with A549, greater than 100 µM.
In the case of `CC(C)c1ccc(Sc2cc3c(c4nsnc24)C(=O)c2ccccc2C3=O)cc1`, the IC50 in the experiment on HCT-116, in the experiment on ZR-75-30 and in the experiment on A549 was greater than 100 µM throughout.
`O=C1c2ccccc2C(=O)c2c1cc(Sc1ccccc1)c1nsnc21`: the IC50 in the experiment on HCT-116, in the experiment with ZR-75-30 and in the experiment with A549 was greater than 100 µM in each case.
With `CCCCCCCNc1cc2c(c3nsnc13)C(=O)c1ccccc1C2=O`, the IC50 in the experiment with HCT-116 was found to be 34 µM; with ZR-75-30, 12 µM; in the experiment on A549, 44 µM.
On the same counts, the results for `O=C1c2ccccc2C(=O)c2c1cc(N1CCN(c3ccccn3)CC1)c1nsnc21` are greater than 100 µM, greater than 100 µM and greater than 100 µM.
With `O=C1c2ccccc2C(=O)c2c1cc(S(=O)(=O)c1ccc(Br)cc1)c1nsnc21`, the IC50 in the experiment on HCT-116 turned out to be 18 µM; in the experiment with ZR-75-30 it was 94 µM; in the experiment with A549 it was 97 µM.
As for `O=C1c2ccccc2C(=O)c2c1cc(SCc1ccccc1)c1nsnc21`, the IC50 in the experiment with HCT-116, in the experiment on ZR-75-30 and with A549 was greater than 100 µM throughout.
Turning to `CCCCCCCCNc1cc2c(c3nsnc13)C(=O)c1ccccc1C2=O`, the IC50 worked out at 54 µM in the experiment with HCT-116, 22 µM in the experiment with ZR-75-30 and 31 µM with A549.
With `O=C1c2ccccc2C(=O)c2c1cc(N1CCCCC1)c1nsnc21`, the IC50 in the experiment on HCT-116 was greater than 100 µM; with ZR-75-30, 8.1 µM; with A549, greater than 100 µM.
With `O=C1c2ccccc2C(=O)c2c1cc(Sc1cccc(Cl)c1)c1nsnc21`, the IC50 in the experiment with HCT-116, with ZR-75-30 and in the experiment with A549 was greater than 100 µM each time.
As for `CC(C)(C)OC(=O)N1CCN(c2cc3c(c4nsnc24)C(=O)c2ccccc2C3=O)CC1`, the half-inhibitory concentration (IC50) in the experiment on HCT-116, in the experiment on ZR-75-30 and in the experiment on A549 was greater than 100 µM throughout.
With `O=C1c2ccccc2C(=O)c2c1cc(S(=O)(=O)c1ccc(Cl)cc1)c1nsnc21`, the IC50 in the experiment with HCT-116 is 15 µM; in the experiment on ZR-75-30, greater than 100 µM; in the experiment on A549, greater than 100 µM.
Take `O=C1c2ccccc2C(=O)c2c1cc(S(=O)(=O)c1cccc(Cl)c1)c1nsnc21`: the IC50 in the experiment on HCT-116, in the experiment on ZR-75-30 and with A549 was greater than 100 µM in each case.
Consider `CCOc1cccc(Sc2cc3c(c4nsnc24)C(=O)c2ccccc2C3=O)c1`, for which the IC50 with HCT-116, in the experiment with ZR-75-30 and with A549 was greater than 50 µM throughout.
With `O=C1c2ccccc2C(=O)c2c1cc(S(=O)(=O)c1cccc(F)c1)c1nsnc21`, the results for the IC50 with HCT-116, in the experiment on ZR-75-30 and in the experiment with A549 were 24 µM, greater than 100 µM and greater than 100 µM, respectively.
Consider `CCOc1cccc(S(=O)(=O)c2cc3c(c4nsnc24)C(=O)c2ccccc2C3=O)c1`, for which the IC50 in the experiment with HCT-116, in the experiment on ZR-75-30 and with A549 was greater than 100 µM in each case.
For `CC(C)(C)c1ccc(Sc2cc3c(c4nsnc24)C(=O)c2ccccc2C3=O)cc1`, the IC50 in the experiment with HCT-116, in the experiment on ZR-75-30 and in the experiment on A549 was greater than 100 µM in each case.
`Cc1cccc(Sc2cc3c(c4nsnc24)C(=O)c2ccccc2C3=O)c1`: the IC50 in the experiment on HCT-116 was 21 µM; with ZR-75-30 it was 49 µM; in the experiment with A549 it was greater than 100 µM.
As to `O=C1c2ccccc2C(=O)c2c1cc(Sc1nc3ccccc3s1)c1nsnc21`, the IC50 with HCT-116, in the experiment on ZR-75-30 and in the experiment on A549 was greater than 100 µM in each case.
Take `COc1ccc(S(=O)(=O)c2cc3c(c4nsnc24)C(=O)c2ccccc2C3=O)cc1`: the IC50 in the experiment on HCT-116, with ZR-75-30 and with A549 was greater than 50 µM each time.
Take `O=C1c2ccccc2C(=O)c2c1cc(S(=O)(=O)c1nc3ccccc3s1)c1nsnc21`: the IC50 with HCT-116, in the experiment on ZR-75-30 and in the experiment with A549 was greater than 100 µM throughout.
For the molecule `O=C1c2ccccc2C(=O)c2c1cc(S(=O)(=O)Cc1ccccc1)c1nsnc21`, the values for the IC50 in the experiment with HCT-116, in the experiment with ZR-75-30 and in the experiment with A549 were 68 µM, greater than 100 µM and greater than 100 µM, respectively.
Regarding `COc1ccc(Sc2cc3c(c4nsnc24)C(=O)c2ccccc2C3=O)cc1`, the 50% inhibitory concentration (IC50) in the experiment on HCT-116, with ZR-75-30 and with A549 was greater than 100 µM each time.
Consider `O=C1c2ccccc2C(=O)c2c1cc(S(=O)(=O)c1ccccc1)c1nsnc21`, for which the IC50 in the experiment with HCT-116 is 35 µM; with ZR-75-30 it was greater than 100 µM; with A549 it was greater than 100 µM.
As to `O=C1c2ccccc2C(=O)c2c1cc(NCc1ccccc1)c1nsnc21`, the IC50 with HCT-116 was 1.9 µM; in the experiment on ZR-75-30, 4.5 µM; in the experiment on A549, 4 µM.
Taken in the same sequence, the figures for `CCCNc1cc2c(c3nsnc13)C(=O)c1ccccc1C2=O` were greater than 100 µM, greater than 100 µM and greater than 100 µM.
Turning to `CCc1c2c(nc3ccc(OC(=O)N4CCC(N5CCCCC5)CC4)cc13)-c1cc3c(c(=O)n1C2)COC(=O)[C@]3(O)CC` [IRINOTECAN], the values for the IC50 in the experiment with HCT-116 and in the experiment with ZR-75-30 were 6.3 µM and 18 µM, respectively.
As for `CCOc1ccc(Nc2cc3c(c4nsnc24)C(=O)c2ccccc2C3=O)cc1`, the IC50 in the experiment on HCT-116 is 100 µM; in the experiment with ZR-75-30, 91 µM; with A549, greater than 100 µM.
Regarding `O=C1c2ccccc2C(=O)c2c1cc(S(=O)(=O)c1ccc(F)cc1)c1nsnc21`, the IC50 in the experiment on HCT-116 was 23 µM; in the experiment with ZR-75-30, 36 µM; with A549, greater than 100 µM.
As for `CCCCCCNc1cc2c(c3nsnc13)C(=O)c1ccccc1C2=O`, the IC50 with HCT-116 is 50 µM; in the experiment with ZR-75-30, 47 µM; in the experiment with A549, greater than 100 µM.
For the molecule `O=C1c2ccccc2C(=O)c2c1cc(NCc1cccnc1)c1nsnc21`, the IC50 is 87 µM in the experiment on HCT-116, 12 µM in the experiment with ZR-75-30 and greater than 100 µM in the experiment on A549.
Turning to `CC[C@@]1(O)C(=O)OCc2c1cc1n(c2=O)Cc2cc3ccccc3nc2-1` [CAMPTOTHECIN], the figures for the IC50 in the experiment on HCT-116 and in the experiment with ZR-75-30 were 0.12 µM and 0.24 µM, respectively.
For `O=C1c2ccccc2C(=O)c2c1cc(Sc1ccc(Br)cc1)c1nsnc21`, the IC50 with HCT-116, with ZR-75-30 and in the experiment with A549 was greater than 100 µM each time.
In the case of `Cc1ccc(Sc2cc3c(c4nsnc24)C(=O)c2ccccc2C3=O)cc1`, the IC50 in the experiment on HCT-116 was 26 µM; with ZR-75-30 it was 22 µM; in the experiment with A549, greater than 100 µM.
Regarding `O=C1c2ccccc2C(=O)c2c1cc(NCc1ccc(C(F)(F)F)cc1)c1nsnc21`, the IC50 is 72 µM in the experiment on HCT-116, 98 µM with ZR-75-30 and greater than 100 µM in the experiment with A549.
As to `O=C1c2ccccc2C(=O)c2c1cc(Sc1cccc(F)c1)c1nsnc21`, the IC50 with HCT-116, in the experiment with ZR-75-30 and in the experiment with A549 was greater than 50 µM in each case.
With `O=C1c2ccccc2C(=O)c2c1cc(Sc1ccc(F)cc1)c1nsnc21`, the IC50 in the experiment with HCT-116 was 9.8 µM; in the experiment with ZR-75-30, 20 µM; in the experiment with A549, greater than 50 µM.
On to `O=C1c2ccccc2C(=O)c2c1cc(Sc1ccc(Cl)cc1)c1nsnc21`, for which the IC50 in the experiment on HCT-116, with ZR-75-30 and in the experiment on A549 was greater than 100 µM in each case.
In the case of `O=C1c2ccccc2C(=O)c2c1cc(NCc1ccc(Cl)cc1)c1nsnc21`, the IC50 in the experiment on HCT-116, with ZR-75-30 and with A549 was greater than 100 µM in each case.
